From ChEMBL document CHEMBL1124844, “Synthesis and biological activities of novel 5-(2-acylethynyl)uracils” (J Med Chem, 1990)

Tests used:
[1] = Effect on the survival of mice bearing ascites tumor at the dose of 30 mg/kg; format: functional, Mus musculus
Outline: (§1)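 Swiss mice (18–20 g) inoculated ip on day 0 with 1 × 10⁶ EAC cells drawn from a 10–20 day donor tumor. Compounds homogenized in normal saline with 10% propylene glycol and given ip starting 24 h later, as single dose or daily for 7 days. Five mice per dose; vehicle-only controls. Survival read as median survival time (days).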

[2] = system: CCRF-CEM; experiment: (§2) Effect on CCRF-CEM cells in culture; format: functional, cell-based; settings: Homo sapiens
Outline: (§3)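 Murine L1210/0 leukemia and human CCRF-CEM lymphoblastoid cells incubated at 37 °C for 48 h over a range of compound concentrations. Growth inhibition read as IC50 (μM).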

[3] = Effect on the survival of mice bearing ascites tumor at the dose of 210 mg/kg; format: functional, Mus musculus; outline: as §1
[4] = Effect on the survival of mice bearing ascites tumor at the dose of 20 mg/kg; format: functional, Mus musculus; outline: as §1
[5] = Effect on the survival of mice bearing ascites tumor in extremes treated at the dose of 30 mg/kg; format: functional, Mus musculus
Outline: (§4)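 EAC-bearing Swiss mice given ip compound in saline/10% propylene glycol, single dose or daily for 7 days, starting 24 h after ip inoculation of 1 × 10⁶ cells. Five mice per dose; vehicle controls. Value is the range (shortest to longest) of survival days in the treated group.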

[6] = Effect on the survival of mice bearing ascites tumor in percent controls at the dose of 210 mg/kg; format: functional, Mus musculus
Outline: (§5)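 Swiss mice inoculated ip with 1 × 10⁶ EAC cells, then treated ip with compound in saline/10% propylene glycol, single dose or 7 daily doses, starting 24 h later. Five mice per dose; vehicle controls. Treated median survival time expressed as percent of control; >125 counted active.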

[7] = Drug evaluation at the dose of 20 mg/kg by counting the average ascites cells number; 35/150; format: functional, Mus musculus
Outline: (§6)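 EAC cells drawn from Swiss mouse bearing a 10–20 day tumor, diluted and counted; Swiss mice (18–20 g) inoculated ip with 1 × 10⁶ cells in 0.2 mL on day 0. Dosing ip once daily on days 1–7, in normal saline with 10% propylene glycol; controls given vehicle. Five animals per dose group. Tumor cell counts and ascitic fluid weight compared, treated (T) vs control (C).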

[8] = Effect on the survival of mice bearing ascites tumor in percent controls at the dose of 140 mg/kg; format: functional, Mus musculus; outline: as §5
[9] = Percent inhibition of ascites cell at the dose of 20 mg/kg; format: functional; settings: Mus musculus; outline: as §6
[10] = Effect on the survival of mice bearing ascites tumor in percent controls at the dose of 30 mg/kg; format: functional, Mus musculus; outline: as §5
[11] = system: L1210; experiment: (§7) Effect on L1210/0 cells in culture; format: functional, cell-based; settings: Mus musculus; outline: as §3
[12] = Effect on the survival of mice bearing ascites tumor in percent controls at the dose of 20 mg/kg; format: functional, Mus musculus; outline: as §5
[13] = Percent inhibition of ascitic fluid at the dose of 20 mg/kg; format: functional; settings: Mus musculus; outline: as §6
[14] = Effect on the survival of mice bearing ascites tumor in extremes treated at the dose of 210 mg/kg; format: functional, Mus musculus; outline: as §4
[15] = Drug evaluation at the dose of 20 mg/kg by calculating fluid weight; 0.8/2; format: functional, Mus musculus; outline: as §6
[16] = Effect on the survival of mice bearing ascites tumor at the dose of 140 mg/kg; format: functional, Mus musculus; outline: as §1
[17] = Effect on the survival of mice bearing ascites tumor in extremes treated at the dose of 20 mg/kg; format: functional, Mus musculus; outline: as §4
[18] = Effect on the survival of mice bearing ascites tumor in extremes treated at the dose of 140 mg/kg; format: functional, Mus musculus; outline: as §4
[19] = Drug evaluation at the dose of 20 mg/kg by counting the average ascites cells number; 100/123; format: functional, Mus musculus; outline: as §6
[20] = Drug evaluation at the dose of 20 mg/kg by calculating fluid weight; 2/2.5; format: functional, Mus musculus; outline: as §6
[21] = system: CCRF-CEM; experiment: Effect on CCRF-CEM cells (human lymphoblastoid cells) in culture; format: functional, cell-based; outline: as §3
[22] = Effect on the survival of mice bearing ascites tumor at the dose of 70 mg/kg; format: functional, Mus musculus; outline: as §1
[23] = Effect on the survival of mice bearing ascites tumor in percent controls at the dose of 10 mg/kg; format: functional, Mus musculus; outline: as §5
[24] = Effect on the survival of mice bearing ascites tumor at the dose of 10 mg/kg; format: functional, Mus musculus; outline: as §1
[25] = Effect on the survival of mice bearing ascites tumor in percent controls at the dose of 70 mg/kg; format: functional, Mus musculus; outline: as §5
[26] = Effect on the survival of mice bearing ascites tumor in extremes treated at the dose of 10 mg/kg; format: functional, Mus musculus; outline: as §4
[27] = system: L1210; experiment: Effect on L1210/0 cells (mouse leukemia cells) in culture
[28] = Effect on the survival of mice bearing ascites tumor in extremes treated at the dose of 70 mg/kg; format: functional, Mus musculus; outline: as §4
[29] = Drug evaluation at the dose of 20 mg/kg by counting the average ascites cells number; 59/165; format: functional, Mus musculus; outline: as §6
[30] = system: CCRF-CEM; experiment: as §2; format: functional, cell-based; settings: Homo sapiens; remark: listed apart in the source
Outline: (§8)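 CCRF-CEM human lymphoblastoid or L1210/0 mouse leukemia cells incubated with a range of compound concentrations at 37 °C for 48 h; IC50 (μM) taken from cell growth.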

[31] = system: L1210; experiment: as §7; format: functional, cell-based; settings: Mus musculus; outline: as §8; remark: listed apart in the source

| SMILES | Survival treated [1] | Survival treated [3] | Survival treated [4] | Extremes treated [5] | Controls [6] [%] | Controls [8] [%] | inhibition in vivo at 20 mg/kg [9] [%] | Controls [10] [%] | IC50 [11] [µM] | Controls [12] [%] | inhibition in vivo at 20 mg/kg [13] [%] | Extremes treated [14] | Survival treated [16] | Extremes treated [17] | Extremes treated [18] | IC50 [21] [µM] | other results |
| --- | --- | --- | --- | --- | --- | --- | --- | --- | --- | --- | --- | --- | --- | --- | --- | --- | --- |
| O=C(C#Cc1cnc(O)nc1O)c1ccccc1 | 17.5 | 21.5 | 22 | 18 | 165 | 281 | 76 | 134 | 0.65 | 169 | 60 | 22 | 36.5 | 23 | 39 | – | IC50 [2]: 2 µM; T/C [7]: 0.233; T/C [15]: 0.4 |
| COc1ccc(C(=O)C#Cc2cnc(O)nc2O)cc1 | 12 | 14 | 18 | 13 | 127 | 127 | 19.1 | 109 | 2 | 164 | 20 | 16 | 14 | 19 | 15 | 2.3 | T/C [19]: 0.813; T/C [20]: 0.8 |
| Cc1ccc(C(=O)C#Cc2cnc(O)nc2O)cc1 | – | – | 20.5 | – | – | 300 | – | – | – | 178 | – | – | 34.5 | 23 | 35 | 2.25 | Survival treated [22]: 30; Controls [23]: 113%; Survival treated [24]: 13; Controls [25]: 260%; Extremes treated [26]: 14; IC50 [27]: 1.9 µM; Extremes treated [28]: 31 |
| O=C(C#Cc1cnc(O)nc1O)c1ccccc1Cl | 18.5 | 26.5 | 16.5 | 20 | 204 | 127 | 64.2 | 142 | 2 | 127 | 37.5 | 27 | 16.5 | 17 | 18 | 2.2 | T/C [29]: 0.358 |
| O=c1[nH]cc(F)c(=O)[nH]1 [FLUOROURACIL] | – | – | 41 | – | – | 92 | – | – | – | 342 | – | – | 11 | 45 | 14 | – | IC50 [30]: 2 µM; IC50 [31]: 0.3 µM |
